Measured values: the EternaBench riboswitch data

Test system: MS2 coat protein
Assay: apparent Kd, MS2 coat protein; higher = weaker binding; RNA-MaP array; FMN 200 µM where present
Outline: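 Each design was made on Illumina sequencing-chip clusters by stalled E. coli RNA polymerase and titrated with SNAP-549-labelled MS2 coat protein from 0.7 or 1.5 nM, doubling to 3 µM, in the absence and then the presence of constant ligand. The buffer was 100 mM Tris-HCl pH 7.5, 80 mM KCl, 4 mM MgCl2, BSA, DTT, yeast tRNA and Tween-20. The apparent Kd is the median of filtered per-cluster fits of binding curves, with green signal normalised to red-channel RNA signal and control-cluster median Fmax.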

[1] = designed as: OFF switch for flavin mononucleotide, no ligand
[2] = ligand present: flavin mononucleotide, designed as: OFF switch for flavin mononucleotide
[3] = designed as: ON switch for flavin mononucleotide, no ligand
[4] = ligand present: flavin mononucleotide, designed as: ON switch for flavin mononucleotide

| Sequence | apparent Kd [1] | apparent Kd [2] | apparent Kd [3] | apparent Kd [4] |
| --- | --- | --- | --- | --- |
| AUUCCUUGUGUUAGGAUAUGUCACUACCGUAUGCGACAGAAGGAACAUGAGGAUCACCCAUGUGAGUUAGCCGA | 87.5 nM | 24.1 nM | – | – |
| GCCAUCGCAUGAGGAUAUGGACAGGUUUCCUGUCCAGAAGGCAUGUCAUAAGACAUGAGGAUCACCCAUGUAGUUAAGAUGGCA | – | – | 908 nM | 45.9 nM |
| CAGUCUACAGGAUAUACAUGAGGAUCACCCAUGUGUAUCAACCUUCUGUGAUCCUCAUGUAGAAGGGUAGACUG | 13.5 nM | 10.9 nM | – | – |
| UUAAUUUGUCAAGGAUAUGUAAUAUAGAUUAGAAAACAUGAGGAUCACCCAUGUAUAUGGUGGGAACAGAAGGUGAAUGGUUUA | 189 nM | 160 nM | – | – |
| UCUUUGUUUGUGAGGAUAUCGAUAAAAUGGAUUGUCGAGAAGGCACAUGAGGAUCACCCAUGUGUGGGACAGCA | 22.3 nM | 74.9 nM | – | – |
| CUGAUGUGAGGAUAUCAACGCCAUGUCUUUGACAUGGCGCAUGAGAAGGCACAUGAGGAUCACCCAUGUACUUC | 23.3 nM | 125 nM | – | – |
| AAUGAGCAGUAGAAGGCAUGUCUACGGACAUGAGGAUCACCCAUGUAGUGAAUCCGAAAGGAGCAUGAGGAUAUACUGCUCUAA | – | – | 143 nM | 27.3 nM |
| UCUAGACCGACAGGAUAUCAUGGCUGGAUAUAGUACAUGAGGAUCACCCAUGUCGGCUAGAGCGAUGAGAAGGGUCGGUUGCUC | – | – | 414 nM | 87.3 nM |
| UGGUACUAGGGAGGAUAUGGGAAGAUACAUGAGGAUCACCCAUGUUUAAGACUGCCGAGAGGCAACUAGAAGGCCCUAGUACCU | – | – | 624 nM | 27.4 nM |
| GAAGCACACAUUAACAUGAGGAUCACCCAUGUCAAAAGACGUGAGGAUAUGGAUCUGAAGAAGAUCCAGAAGGCACUGUGCUAA | – | – | 8.83 nM | 6 nM |
| UGGUACUAGGGAGGAUAUGGGAAGUUACAUGAGGAUCACCCAUGUUUAAGAAUGCCGAGAGGCAACUAGAAGGCCCUAGUACCU | – | – | 31.6 nM | 6.24 nM |
| GCGUUGAACGAGAAGGCCAAUACAUGAGGAUCACCCAUGUAGUGAAGUAUUGGAGGAUAUCGAUCGUCGUCUCAUGAGCAACGC | 8.88 nM | 25.3 nM | – | – |
| AAAAGAUGAGGAUAUAUAUGGAAUCCAAGGCAUGUGCUCUCACAUGAGGAUCACCCAUGUAGAAGGCAUCUGCC | 10.1 nM | 13 nM | – | – |
| GGAAAUUAGCAAGGAUAUCGGCUCACUAUAACUUUAUGCCCUAGGACAUGAGGAUCACCCAUGUACGAGAAGGUGCUAACUACA | 28.9 nM | 30.7 nM | – | – |
| UGAUAACAUGUAGGAUAUCCAGCAUUGACCAUCGGAGAAGGACAUGAGGAUCACCCAUGUACCGAUACAAUGGGAUAAGGGAAU | 16.1 nM | 18.6 nM | – | – |
| GGGUUGUGAGGAUAUUAGUUGUACGUCAAUAGACGUGUGGGUGAGAAGGCACAUGAGGAUCACCCAUGUUCCUG | 181 nM | 169 nM | – | – |
| GGAAGACAAAGUCUUCCUAUUCGAACAUGAGGAUCACCCAUGUAGGAUAUGCUACUCAAAGAGUAGCAGAAGGACAUGUGCUUU | 34.8 nM | 160 nM | – | – |
| GGUGCACGCACAGGAUAUCCGGCGGAGCUCGUCGGAGAAGGGUGACAUGAGGAUCACCCAUGUACGUGCAACUCGGUUUGAGAG | – | – | 22.4 nM | 48.9 nM |
| CGACAAGUCGUAGGAUAUGGUGAUGUACAUGAGGAUCACCCAUGUCCGUCUUCUCUCACAAGAUGCCAGAAGGGCGACUUCCGG | – | – | 676 nM | 404 nM |
| CCUGUCGCAUGAGGAUAUGGUCAGCUUUGCUGACCAGAAGGCAUGUCAAUAGACAUGAGGAUCACCCAUGUAGUUAAGACAGGA | – | – | 615 nM | 46.7 nM |
| AAUAAACUCACAGGAUAUAGCAGAGGUCGCGUGAACUUACAGGCGACGAGGCUAGAAGGGUGACCACAUGAGGAUCACCCAUGU | – | – | 858 nM | 95.8 nM |
| GGGCCGAAAGGCCCGCGGGCCCGGCAGGAUAUACAUGAGGAUCACCCAUGUCCGGCGAAAGCCGGGUAGAAGGGCCGGGCCCGC | 4.98 nM | 5.29 nM | – | – |
| AAAAACAUAGGAUAUACAUGAGGAUCACCCAUGUUAAAAUAAAGAAAGGGAGAAAUAAGUAGAAGGAUGAAAAA | 37.7 nM | 40.2 nM | – | – |
| UGAGCCUCGUGAGGAUAUACAUGAGGAUCACCCAUGUAAUAAAGUGAACGGAGGAAACUCCGAAUGUAGAAGGUACGAGGCUCA | 10.1 nM | 44.2 nM | – | – |
| CGAUAGGACAGAGGAUAUGCCGAUAGGAUCUACUAUCGAAGAAUCCUCACAUGAGGAUCACCCAUGUAGAAGGCUGUCCUAUCU | 7.9 nM | 38.1 nM | – | – |
| CGCGAAAGAUUAUUAUGAAUAAACAUGAGGAUCACCCAUGUAUAGGAUAUGCAGUGGAAUACACUGCAGAAGGAUACAUACGCG | 22.2 nM | 123 nM | – | – |
| UUUAAGUCAGGAUAUCGUUAAUUUAAUUAUUUAUUUUAAUUCGAGAAGGGACAUGAGGAUCACCCAUGUAAUUU | 36.1 nM | 55.9 nM | – | – |
| UGUCGGAGCAGAGGAUAUACAUGAGGAUCACCCAUGUAAAUGAAUGAAGCCUGGAAACAGGCAAUGUAGAAGGCUGCUCCGACA | 17.2 nM | 53.7 nM | – | – |

| Sequence | apparent Kd [1] | apparent Kd [2] | apparent Kd [3] | apparent Kd [4] |
| --- | --- | --- | --- | --- |
| GGACGUCACAUUAACAUGAGGAUCACCCAUGUAAAAUAACAUGAGGAUAUGGAUCCUAAUUGGAUCCAGAAGGCAUGGACGUCC | – | – | 7.66 nM | 5.58 nM |
| UGGUACAUGGGAGGAUAUGGGAAGAUACAUGAGGAUCACCCAUGUUUAAGAAUGCCGAGAGGCAACUAGAAGGCCCAUGUACCU | – | – | 1090 nM | 45.8 nM |
| GCGUCACAAUUAGAACCGAUACGAACAUGAGGAUCACCCAUGUAGGAUAUGCUAGAAGUUGAGUUGCAGAAGGACAUUUAUCGC | 11.1 nM | 10.6 nM | – | – |
| CAGGUAGACUGAGGAUAUACAUUAAACAGCUAGUCUAUCUAGCUGGUCACAUGAGGAUCACCCAUGUAGAAGGCAGUCUGCCUG | 24.6 nM | 65.4 nM | – | – |
| UGGUGAAAUGUAGGAUAUGGAAAUAAAUUUUAACCAGAAGGACAUGAGGAUCACCCAUGUGAUAGAGAAUUAAUAAUAUCUCCU | 18.6 nM | 29.9 nM | – | – |
| CUCGGACAUGAGGAUCACCCAUGUGAGGAUAUGGCGCUAUCGUCAUUAGACGAUUGCGCCAGAAGGCACAAAUG | 85.2 nM | 268 nM | – | – |
| UAUCAAUUUAUGGGUUUAGAUUAUGAGGAUAUCAUUUUUUUAUACAUGAGGAUCACCCAUGUUACUGAGAAGGCAUAAUUAAUA | – | – | 17.4 nM | 6.21 nM |
| AAAGCACGAGGAUAUACAUGAGGAUCACCCAUGUAUAAAAAAAAAAAAAAAUCCUCAUGUAGAAGGCGUGCAAA | 53.6 nM | 41 nM | – | – |
| AAGUCGUGAGGAUAUACAUGGAUAUACAUUUAUGUAGACCUACAUGAGGAUCACCCAUGUAGAAGGCACGAAUA | 45.4 nM | 115 nM | – | – |
| CCUCGACAUGAGGAUCACCCAUGUCAGGAUAUUGUGUUUUGGGUUUUUUACCUUUUGGCAAGAAGGGAUGUGUG | 15.5 nM | 19.1 nM | – | – |
| AAAAAACAUGAGGAUCACCCAUGUGAGGAUAUGGAAAAAAAAAAAAAAAAAAAAAAAACCAGAAGGCACAAAAA | 92.6 nM | 60 nM | – | – |
| UUUGAAUAAGUGAGGAUAUACUGUUAGUAUUGAUUGUAGAAGGUACAUGAGGAUCACCCAUGUUUAGUAUUUAU | 16.3 nM | 15.9 nM | – | – |
| AUGCUAUACGAAGGAUAUGGUUACAUGAGGAUCACCCAUGUUAUGAUUGGUUACUUGUUUAGUUUCCAGAAGGUCGUAUAGCUA | 58.1 nM | 232 nM | – | – |
| UUAGAAUUGUUAGGAUAUUAAUUAUUGUAUAGUAUGAUCUACAUGAGGAUCACCCAUGUUAAAUAUAAGAAGGAACGUUAGAUU | 57.6 nM | 51.3 nM | – | – |
| GACAUGGUCUAGAAGGGCUAUCUAUUUAAGUACGAUUUAGAACAGCAUAGCAGGAUAUGGCUAACAUGAGGAUCACCCAUGUUC | – | – | 40.5 nM | 18.7 nM |
| GUGAAGAUAGCAGGAUAUCUAUUUCCUACAUGAGGAUCACCCAUGUAGGUGAUUAGCCGAGUAAAGGAGAAGGGCUAUCUUUAC | – | – | 6.62 nM | 5.81 nM |
| ACGUAUCUAGGAUAUACGCUGGGUACUAUUCUCAAGUCAAGACAUGAGGAUCACCCAUGUAGAAGGAGAAGCAA | 41 nM | 98.4 nM | – | – |
| AAUUAUUGAUGAGGAUAUUGUGGUGAAACACCACAAGAAGGCAUUAUACACAUGAGGAUCACCCAUGUGAGCCUGAUGCUUAUG | 16.7 nM | 21.2 nM | – | – |
| AAACACGGACAUGAGGAUCACCCAUGUGGCGAAAGCCUUGGGAGAAGGCCGUAUGCAAAGCAUACGGAGGAUAUUCAUACCGUG | – | – | 1410 nM | 67.9 nM |
| GACUUCUCUGAGGAUAUUGCAUCAUACGAUAAAUAAGAAGGCAGAACAUGAGGAUCACCCAUGUGGGCUCCAAG | 54.7 nM | 256 nM | – | – |
| AAUAAACUCACAGGAUAUAGCAGAGGUCGCUUGAACUUACAGGCGACGAGGCUAGAAGGGUGACCACAUGAGGAUCACCCAUGU | – | – | 1190 nM | 135 nM |
| CUGAAUCGAGGAUAUUGUACUGCUGACAUGAGGAUCACCCAUGUAUGUUAACUCGGCCGUCGAGAAGGCGAACAUA | 27.6 nM | 18 nM | – | – |
| ACUGUUUGAUUCCUCUUAUACAUGAGGAUCACCCAUGUUAUCGAGGAUAUGCAUUAGAGUGUUUAGCAGAAGGCGAUGUAGUUG | 7.56 nM | 19.1 nM | – | – |
| GCACUGGAUGUAGGAUAUCAGGACGAUAAGUCCUGAGAAGGACAUGAGGAUCACCCAUGUGAAUAAACCAGUGCAAAUAAUAUA | 12.5 nM | 32.3 nM | – | – |
| UUGGUAUUUGUAGGAUAUCUGUCGCCACCGUGUGGAGAAGGACGAACAUGAGGAUCACCCAUGUAUCAUGGUGUGGGCUUUCCU | 104 nM | 99.7 nM | – | – |
| UGGUACUAGGGAGGAUAUGGGAAGAUACAUGAGGAUCACCCAUGUUUAAGAAUGCCGAGAGGCAACUAGAAGGCCGUAGUACCU | – | – | 466 nM | 20.3 nM |
| AUUUCAUUCCUUCGACCAUUACCGAGAAGGGUCCACAUGAGGAUCACCCAUGUGGUCCUGAGCGGACAGGAUAUCGGAGUCGGG | 18.2 nM | 17.7 nM | – | – |
